Source: ChEMBL document CHEMBL1125204, “Synthesis and biological activity of sinefungin analogues” (J Med Chem, 1991)

Experiments:
Leishmania donovani [1] = assay: Cell growth of Leishmania donovani promastigotes measured at 24 hr of 0.26 uM sinefungin treatment before compound (260 uM) addition.; format: functional
Summary of the method: (§1)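 L. donovani LRC L-52 promastigotes, 0.5×10^6 in 500 μL, grown at 26 °C in 45% DMEM/45% RPMI 1640 (25 mM HEPES pH 7.4) with 10% heat-inactivated FCS. Compounds in water added with 0.26 μM sinefungin. Duplicate wells beside untreated cultures; hemacytometer counts; growth inhibition expressed as % of untreated.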

Leishmania donovani [2] = assay: Cell growth of Leishmania donovani promastigotes measured at 0h of 0.26 uM sinefungin treatment before compound (260 uM) addition.; format: functional; summary of the method: as §1
[3] = It is the ratio of Ki value to that of Km.; format: ADME
Summary of the method: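 Ki/Km ratio for protein-carboxyl methyltransferase in cell-free promastigote extracts, α-globulin as substrate. Ki and Km read from Lineweaver–Burk plots.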

Leishmania donovani [4] = assay: (§2) Apparent kinetic activity measured for protein carboxyl methyltransferase in Leishmania donovani promastigotes; format: organism-based
Summary of the method: (§3)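 Cell-free extracts of L. donovani promastigotes (strain LRC L-52) assayed for S-adenosylmethionine:protein-carboxyl methyltransferase activity, with α-globulin as the methyl-accepting substrate. Kinetic constants came from Lineweaver–Burk plots and were expressed as a Ki/Km ratio. Protein was measured by the Bradford dye-binding method against a bovine serum albumin standard.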

Leishmania donovani [5] = assay: Thymidine uptake and incorporation in Leishmania donovani promastigotes measured in the TCA insoluble material at a concentration 11.6 uM in the presence of sinefungin (0.026 uM).; format: functional
Summary of the method: (§4)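 Promastigotes at 5×10^8 cells/mL in DMEM/RPMI/FCS medium at 26 °C, equilibrated 3–4 h, then exposed 4 h to compound alone or with 0.026 μM sinefungin. Labelled 1 h with 2.5 μCi/mL [methyl-3H]thymidine and washed in cold PBS. Uptake taken from cold TCA-soluble fraction, incorporation from TCA-insoluble fraction. Protein measured by Lowry method.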

Leishmania donovani [6] = assay: Cell growth of Leishmania donovani promastigotes measured at 16h of 0.26 uM sinefungin treatment before compound (260 uM) addition.; format: functional; summary of the method: as §1
Leishmania donovani [7] = assay: Cell growth of Leishmania donovani promastigotes measured at 48 hr of 0.26 uM sinefungin treatment before compound (260 uM) addition.; format: functional; summary of the method: as §1
Leishmania donovani [8] = assay: Thymidine uptake and incorporation in Leishmania donovani promastigotes measured in the TCA insoluble material at a concentration 23.3 uM in the presence of sinefungin (0.026 uM).; format: functional; summary of the method: as §4
Leishmania donovani [9] = assay: Thymidine uptake and incorporation in Leishmania donovani promastigotes measured in the TCA soluble material at a concentration 23.3 uM.; format: functional; summary of the method: as §4
Leishmania donovani [10] = assay: Thymidine uptake and incorporation in Leishmania donovani promastigotes measured in the TCA insoluble material at a concentration 11.6 uM.; format: functional; summary of the method: as §4
Leishmania donovani [11] = assay: Thymidine uptake and incorporation in Leishmania donovani promastigotes measured in the TCA soluble material at a concentration 11.6 uM.; format: functional; summary of the method: as §4
Leishmania donovani [12] = assay: Thymidine uptake and incorporation in Leishmania donovani promastigotes measured in the TCA soluble material at a concentration 23.3 uM in the presence of sinefungin (0.026 uM).; format: functional; summary of the method: as §4
Leishmania donovani [13] = assay: Thymidine uptake and incorporation in Leishmania donovani promastigotes measured in the TCA insoluble material at a concentration 23.3 uM.; format: functional; summary of the method: as §4
Leishmania donovani [14] = assay: Thymidine uptake and incorporation in Leishmania donovani promastigotes measured in the TCA insoluble material at a concentration 130 uM in the presence of sinefungin (0.026 uM).; format: functional; summary of the method: as §4
Leishmania donovani [15] = assay: Cell growth of Leishmania donovani promastigotes measured at 48 hr of 0.26 uM sinefungin treatment before compound (130 uM) addition.; format: functional; summary of the method: as §1
Leishmania donovani [16] = assay: Thymidine uptake and incorporation in Leishmania donovani promastigotes measured in the TCA soluble material at a concentration 130 uM in the presence of sinefungin (0.026 uM).; format: functional; summary of the method: as §4
Leishmania donovani [17] = assay: Cell growth of Leishmania donovani promastigotes measured at 24 hr of 0.26 uM sinefungin treatment before compound (130 uM) addition.; format: functional; summary of the method: as §1
Leishmania donovani [18] = assay: Cell growth of Leishmania donovani promastigotes measured at 0h of 0.26 uM sinefungin treatment before compound (130 uM) addition.; format: functional; summary of the method: as §1
Leishmania donovani [19] = assay: Thymidine uptake and incorporation in Leishmania donovani promastigotes measured in the TCA insoluble material.; format: functional; summary of the method: as §4
Leishmania donovani [20] = assay: Thymidine uptake and incorporation in Leishmania donovani promastigotes measured in the TCA insoluble material in the presence of sinefungin (0.026 uM).; format: functional; summary of the method: as §4
Leishmania donovani [21] = assay: Thymidine uptake and incorporation in Leishmania donovani promastigotes measured in the TCA soluble material.; format: functional; summary of the method: as §4
Leishmania donovani [22] = assay: Cell growth of Leishmania donovani promastigotes measured at 0h of 0.26 uM sinefungin treatment before compound addition.; format: functional; summary of the method: as §1
Leishmania donovani [23] = assay: Thymidine uptake and incorporation in Leishmania donovani promastigotes measured in the TCA soluble material in the presence of sinefungin (0.026 uM).; format: functional; summary of the method: as §4
Leishmania donovani [24] = assay: Cell growth of Leishmania donovani promastigotes measured at 0h of 0.26 uM sinefungin treatment before compound (148 uM) addition.; format: functional; summary of the method: as §1
Leishmania donovani [25] = assay: Cell growth of Leishmania donovani promastigotes measured at 24 hr of 0.26 uM sinefungin treatment before compound (148 uM) addition.; format: functional; summary of the method: as §1
Leishmania donovani [26] = assay: Thymidine uptake and incorporation in Leishmania donovani promastigotes measured in the TCA insoluble material at a concentration 1.25 uM.; format: functional; summary of the method: as §4
Leishmania donovani [27] = assay: Thymidine uptake and incorporation in Leishmania donovani promastigotes measured in the TCA soluble material at a concentration 1.25 uM.; format: functional; summary of the method: as §4
Leishmania donovani [28] = assay: Thymidine uptake and incorporation in Leishmania donovani promastigotes measured in the TCA insoluble material at a concentration 1.25 uM in the presence of sinefungin (0.026 uM).; format: functional; summary of the method: as §4
Leishmania donovani [29] = assay: Thymidine uptake and incorporation in Leishmania donovani promastigotes measured in the TCA soluble material at a concentration 1.25 uM in the presence of sinefungin (0.026 uM).; format: functional; summary of the method: as §4
Leishmania donovani [30] = assay: Thymidine uptake and incorporation in Leishmania donovani promastigotes measured in the TCA soluble material at a concentration 2.1 uM in the presence of sinefungin (0.026 uM).; format: functional; summary of the method: as §4
Leishmania donovani [31] = assay: Thymidine uptake and incorporation in Leishmania donovani promastigotes measured in the TCA soluble material at a concentration 2.1 uM.; format: functional; summary of the method: as §4
Leishmania donovani [32] = assay: Thymidine uptake and incorporation in Leishmania donovani promastigotes measured in the TCA insoluble material at a concentration 2.1 uM in the presence of sinefungin (0.026 uM).; format: functional; summary of the method: as §4
Leishmania donovani [33] = assay: Thymidine uptake and incorporation in Leishmania donovani promastigotes measured in the TCA insoluble material at a concentration 2.1 uM.; format: functional; summary of the method: as §4
Leishmania donovani [34] = assay: Cell growth of Leishmania donovani promastigotes measured at 0h of 0.26 uM sinefungin treatment before compound (156 uM) addition.; format: functional; summary of the method: as §1
Leishmania donovani [35] = assay: Cell growth of Leishmania donovani promastigotes measured at 24 hr of 0.26 uM sinefungin treatment before compound (156 uM) addition.; format: functional; summary of the method: as §1
Leishmania donovani [36] = assay: Cell growth of Leishmania donovani promastigotes measured at 48 hr of 0.26 uM sinefungin treatment before compound (156 uM) addition.; format: functional; summary of the method: as §1
Leishmania donovani [37] = assay: as §2; format: ADME, organism-based; details: in vitro; summary of the method: as §3

SMILES: Nc1ncnc2c1ncn2[C@@H]1O[C@H](CC(N)CCCC(O)CO)[C@@H](O)[C@H]1O (stereo partly specified)
- Cell growth (Leishmania donovani [1]): 59%
- Cell growth (Leishmania donovani [2]): 100%
- Ratio [3]: 8.3
- Ki (Leishmania donovani [4]): 446 µM
- Thymidine uptake (Leishmania donovani [5]): 3391425 c.p.m. (mg of protein)-1
- Cell growth (Leishmania donovani [6]): 92%
- Cell growth (Leishmania donovani [7]): 41%
- Thymidine uptake (Leishmania donovani [8]): 3097327 c.p.m. (mg of protein)-1
- Thymidine uptake (Leishmania donovani [9]): 1020493 c.p.m. (mg of protein)-1
- Thymidine uptake (Leishmania donovani [10]): 3148603 c.p.m. (mg of protein)-1
- Thymidine uptake (Leishmania donovani [11]): 823954 c.p.m. (mg of protein)-1
- Thymidine uptake (Leishmania donovani [12]): 1230950 c.p.m. (mg of protein)-1
- Thymidine uptake (Leishmania donovani [13]): 4079585 c.p.m. (mg of protein)-1

SMILES: C=CCCCC(N)C[C@H]1OC(n2cnc3c(N)ncnc32)[C@H](O)[C@@H]1O (stereo partly specified)
- Thymidine uptake (Leishmania donovani [14]): 2880449 c.p.m. (mg of protein)-1
- Ratio [3]: 15.9
- Cell growth (Leishmania donovani [15]): 41%
- Thymidine uptake (Leishmania donovani [16]): 1703083 c.p.m. (mg of protein)-1
- Ki (Leishmania donovani [4]): 877 µM
- Cell growth (Leishmania donovani [17]): 65%
- Cell growth (Leishmania donovani [18]): 97%

SMILES: Nc1ncnc2c1ncn2C1O[C@H](C[C@@H](N)CC[C@@H](N)C(=O)O)[C@@H](O)[C@H]1O (stereo partly specified)
- Thymidine uptake (Leishmania donovani [19]): 956745 c.p.m. (mg of protein)-1
- Thymidine uptake (Leishmania donovani [20]): 2197110 c.p.m. (mg of protein)-1
- Thymidine uptake (Leishmania donovani [21]): 1741329 c.p.m. (mg of protein)-1
- Cell growth (Leishmania donovani [22]): 15%
- Thymidine uptake (Leishmania donovani [23]): 1583862 c.p.m. (mg of protein)-1

SMILES: NCCC(CN)C[C@H]1OC(n2cnc3c(N)ncnc32)[C@H](O)[C@@H]1O (stereo partly specified)
- Cell growth (Leishmania donovani [24]): 93%
- Ratio [3]: 23.3
- Ki (Leishmania donovani [4]): 1120 µM
- Cell growth (Leishmania donovani [25]): 80%

SMILES: Nc1ncnc2c1ncn2[C@@H]1O[C@H](CC(N)CCCC(=O)O)[C@@H](O)[C@H]1O (stereo in doubt; 3a)
- Thymidine uptake (Leishmania donovani [26]): 1772064 c.p.m. (mg of protein)-1
- Thymidine uptake (Leishmania donovani [27]): 1499100 c.p.m. (mg of protein)-1
- Ratio [3]: 3
- Ki (Leishmania donovani [4]): 165 µM
- Thymidine uptake (Leishmania donovani [28]): 1459000 c.p.m. (mg of protein)-1
- Thymidine uptake (Leishmania donovani [29]): 1556483 c.p.m. (mg of protein)-1

SMILES: Nc1ncnc2c1ncn2[C@@H]1O[C@H](CC(N)CCCC(=O)O)[C@@H](O)[C@H]1O (stereo in doubt; 3b)
- Thymidine uptake (Leishmania donovani [30]): 1973260 c.p.m. (mg of protein)-1
- Ratio [3]: 6.9
- Ki (Leishmania donovani [4]): 380 µM
- Thymidine uptake (Leishmania donovani [31]): 1161185 c.p.m. (mg of protein)-1
- Thymidine uptake (Leishmania donovani [32]): 1861835 c.p.m. (mg of protein)-1
- Thymidine uptake (Leishmania donovani [33]): 3284127 c.p.m. (mg of protein)-1

SMILES: Nc1ncnc2c1ncn2[C@@H]1O[C@H](CC2CCNC2)[C@@H](O)[C@H]1O (stereo in doubt; 6a)
- Cell growth (Leishmania donovani [34]): 83%
- Cell growth (Leishmania donovani [35]): 74%
- Cell growth (Leishmania donovani [36]): 37%
- Ratio [3]: 2.1
- Ki (Leishmania donovani [4]): 103 µM

SMILES: Nc1ncnc2c1ncn2[C@@H]1O[C@H](CC2CCNC2)[C@@H](O)[C@H]1O (stereo in doubt; 6b)
- Ratio [3]: 2.9
- Ki (Leishmania donovani [4]): 140 µM

SMILES: C[S+](CC[C@H](N)C(=O)[O-])C[C@H]1O[C@@H](n2cnc3c(N)ncnc32)[C@H](O)[C@@H]1O (stereo partly specified) [ADEMETIONINE]
- Km (Leishmania donovani [37]): 55 µM

SMILES: Nc1ncnc2c1ncn2[C@@H]1O[C@H](CSCC[C@H](N)C(=O)O)[C@@H](O)[C@H]1O [S-ADENOSYLHOMOCYSTEINE]
- Ratio [3]: 0.13
- Ki (Leishmania donovani [4]): 7.2 µM
